High-throughput results as filed in PubChem BioAssay.
ADAM10 inh: ADAM10 inhibition, QFRET primary screen; O14672; recombinant ADAM10, EDANS/DABCYL FRET peptide cleavage, 3 h; inhibition, % at 7 µM; 0.62% of 370,000 active;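 active = inhibition above a per-campaign cutoff equal to the mean of compounds falling between control-based bounds plus 3 SD, cut at about 20% in these data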;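 note: 0% = DMSO wells while the 100% control is not disclosed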
Target sequence (O14672 214-748 limits assumed): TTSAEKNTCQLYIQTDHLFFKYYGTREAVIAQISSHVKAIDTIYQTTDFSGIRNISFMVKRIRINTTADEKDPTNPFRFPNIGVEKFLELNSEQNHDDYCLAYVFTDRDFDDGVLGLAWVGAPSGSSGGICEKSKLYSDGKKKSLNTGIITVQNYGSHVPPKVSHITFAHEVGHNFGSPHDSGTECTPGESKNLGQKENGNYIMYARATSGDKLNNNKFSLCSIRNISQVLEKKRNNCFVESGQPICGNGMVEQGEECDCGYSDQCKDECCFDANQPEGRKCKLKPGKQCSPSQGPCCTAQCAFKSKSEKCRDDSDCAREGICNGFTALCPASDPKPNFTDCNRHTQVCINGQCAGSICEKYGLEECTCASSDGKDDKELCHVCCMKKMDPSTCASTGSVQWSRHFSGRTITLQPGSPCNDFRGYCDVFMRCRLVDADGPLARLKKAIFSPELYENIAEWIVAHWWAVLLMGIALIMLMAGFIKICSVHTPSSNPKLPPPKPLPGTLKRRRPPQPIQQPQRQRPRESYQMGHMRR
PLC-beta3 inh: PLC-beta3 (human) inhibition, primary screen; Purified PLC-beta3, fluorogenic substrate, fluorescence; inhibition, % at 12.2 µM; 0.18% of 370,000 active; in the data active = inhibition above about 11%;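 note: 0% = median of compound wells on plate and 100% = full blocker control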
PLC-gamma1 inh: PLC-gamma1 (human) inhibition, primary screen; P19174; purified PLC-gamma1, fluorogenic substrate, fluorescence; inhibition, % at 12.2 µM; 0.84% of 370,000 active
Tb MetRS inh: Trypanosoma brucei MetRS inhibition; purified T. brucei MetRS, ATP depletion, Kinase-Glo luminescence; 0.4% of 360,000 active; inhibition, % at 11.9 µM; AID 624268;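 active = inhibition above a per-plate cutoff of the control wells' mean inhibition plus 3 SD, cut at about 5.5% in these data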;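 note: 0% = DMSO wells median and 100% = median of wells with control inhibitor compound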
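Measured by: Kinase-Glo luciferase luminescence reporting remaining unconsumed ATP. Material: purified T. brucei MetRS enzyme. Doses: 11.9 µM compound single dose, 0.9% DMSO. Medium: HEPES buffer containing pyrophosphatase, BSA, spermine, DTT. Times: 15 min preincubation, 2 h reaction, all 25 °C. Reagent: methionine, ATP and bulk E. coli tRNA.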
ADAM17 inh: inhibits human ADAM17; recombinant ADAM17, EDANS/DABCYL FRET peptide cleavage; inhibition, % at 6.95 µM; 0.83% of 370,000 active;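 active = inhibition above the mean of compounds lying between control limits plus 3 SD, set per campaign, cut at about 8.5% in these data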;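 note: 0% = DMSO-only wells as the low control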
ADAM10 ctr: ADAM10 inhibition, counter-screen for ADAM17 exosite hits; shares compounds with ADAM17 inh; recombinant ADAM10, EDANS/DABCYL FRET peptide cleavage, 3 h; inhibition, % at 6.95 µM; 47% of 2,900 active; AID 743256;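 active = mean inhibition over the triplicate runs exceeds the activity threshold set in the earlier primary screen, cut at about 20% in these data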;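 note: 0% = DMSO wells and 100% = marimastat wells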
ADAM17 confirm: confirmation of inhibitors of human ADAM17; shares compounds with ADAM17 inh; recombinant ADAM17, EDANS/DABCYL QFRET peptide cleavage; inhibition, % at 6.95 µM; 65% of 2,900 active;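 active = mean inhibition across replicates above the hit cutoff set in the primary screen, cut at about 8.5% in these data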;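 note: 0% = DMSO wells and 100% = marimastat wells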
PLCgamma1 ctr: counter-screen for PLC-beta3 inhibitors: inhibitors of human PLC-gamma1 | shares compounds with PLC-gamma1 inh | purified PLC-gamma1, fluorogenic substrate, fluorescence | inhibition, % at 12.3 µM | 3.1% of 3,300 active | AID 743258
PLCb3 confirm: human PLC-beta3 inhibition, confirmation. purified PLC-beta3, fluorogenic substrate fluorescence. shares compounds with PLC-gamma1 inh. 1% of 3,300 active. inhibition, % at 12.3 µM; in the data active = inhibition above about 11%
Numbers without * were called inactive; . = no result given. Rows were chosen to be rich in hits. Some 2.3% of all compounds tested hit in one or more screens of this group. Cut-off read from the data, not from the text of the source, unless noted: active = inhibition above about 9.5%; inactive = the rest.

SMILES	ADAM10 inh	PLC-beta3 inh	PLC-gamma1 inh	Tb MetRS inh	ADAM17 inh	ADAM10 ctr	ADAM17 confirm	PLCgamma1 ctr	PLCb3 confirm
CCCCn1c(-c2csc3c2CCCC3)n[nH]c1=S	6	-3	15*	.	13*	10	5	-2	-4
COc1ccc(C(=S)N2CCN(c3ccccc3C)CC2)cc1	8	4	13*	0	9.4*	9	7	-1	-1
Cc1cc(=O)[nH]c(N/N=C/c2c(C)nn(-c3ccccc3)c2C)n1	4	-9	-2	-1	-6	.	.	.	.
O=C(NCc1ccncc1)[C@@H]1CCCN1C(=O)[C@H]1CCCN1C(=O)c1c(F)cccc1F	-2	-1	3	-1	-4	.	.	.	.
COCC(C)n1c(SCC(=O)NC(=O)NCc2ccccc2)nc2ccccc2c1=O (stereo unspecified)	12	8	10*	0	10*	15	7	-1	-2
Oc1ccc(Cl)cc1-c1cc(-c2ccccc2Cl)[nH]n1	5	2	1	-1	3	.	.	.	.
C=C(C)C(=O)Nc1cccc(C2=NOC3(C2)C[C@H](C(N)=O)N(C(=O)/C=C/C)C3)c1 (stereo partly specified)	6	6	12*	1	9.9*	5	3	-8	-3
CN1CCN(C(=O)/C(=C/c2ccccc2)c2ccccc2)CC1	4	9	9.8*	0	8.7*	-9	-4	-6	-1
O=C(c1ccc(COc2ccccc2Br)o1)N1CCN(c2ccccn2)CC1	10	-1	5	0	6	.	.	.	.
CC(C)N(C(=O)[C@H]1CC(CC(=O)NCC23CC4CC(CC(C4)C2)C3)C(=O)N2CCc3c([nH]c4ccccc34)[C@]12C)C(C)C (stereo partly specified)	3	6	2	0	7	.	.	.	.
O=C(Cc1cccc(C(F)(F)F)c1)Nc1ccc(S(=O)(=O)N2CCCC2)cc1	16	-6	1	0	6	.	.	.	.
CCC(CC)C(=O)Nc1c2c(nn1-c1ccc(OC)cc1)CS(=O)C2 (stereo unspecified)	8	6	12*	1	8.7*	19	8	-6	-16
CCOC(=O)c1cnc2ccc(Br)cc2c1NCC(C)O (stereo unspecified)	7	5	12*	0	10*	-6	1	-4	-1
O=C(NCc1ccccc1)c1cc(C2CCCCN2C(=O)c2cccs2)on1 (stereo unspecified)	3	0	4	0	-3	.	.	.	.
O=C1OC(Cc2ccccc2)(c2ccccc2)c2ccccc21 (stereo unspecified)	18	11*	11*	0	11*	8	2	0	0
CC(OC(=O)CCc1nc2ccccc2c(=O)[nH]1)C(=O)c1ccc(Br)cc1 (stereo unspecified)	-10	-7	-5	-1	-3	.	.	.	.
Cc1ccc(C(O)c2ncc(-c3ccc4ccccc4c3)[nH]2)cc1 (stereo unspecified)	-58	-67	-38	0	-18	.	.	.	.
COc1cccc(-c2ccc(CN3C(C(C)C)C(=O)N(Cc4cn(CCC5OCCO5)nn4)CCS3(=O)=O)cc2)c1OC (stereo unspecified)	8	9	12*	0	13*	14	7	-3	2
O=C(CSc1nnc(Cc2ccccc2)n1-c1cccc(Cl)c1)NNC(=O)Cc1ccccc1	17	9	10*	0	15*	10	5	-9	-4
O=C(C[C@H]1C/C=C\CC[C@@H](Cc2ccc(F)cc2)C(=O)O[C@@H](c2ccccc2)CNC1=O)N[C@H](CO)Cc1ccccc1	7	8	11*	0	13*	17	12*	1	-1
